From ChEMBL document CHEMBL1949555, “Piperazine-2,3-dicarboxylic acid derivatives as dual antagonists of NMDA and GluK1-containing kainate receptors” (J Med Chem, 2012)

Assays:
[1] = molecular target: Glutamate receptor ionotropic, kainate 1 (Homo sapiens, UniProt P39086); assay: Antagonist activity at human recombinant GluK1 receptor expressed in human HEK293 cells assessed as inhibition of glutamate-stimulated calcium influx by fluorescence assay; assay type: functional, cell-based
In short: (§1)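 HEK293 lines stably expressing homomeric human GluK1(Q) or GluK2(Q), passaged no more than 20 times. Ca2+ influx is read as fluorescence, with concanavalin A present. Test compound is added in a first run, then L-glutamate plus antagonist in a second run (final glutamate 30 μM for GluK1, 10 μM for GluK2). IC50 values are converted to KB. Means ± s.e.m.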

[2] = molecular target: Ionotropic glutamate receptor NMDA 1/2D (Rattus norvegicus, UniProt P35439+Q62645); assay: Antagonist activity rat recombinant GluN1/GluN2D receptor expressed in Xenopus laevis oocytes assessed as inhibition of glutamate-induced response by two-electrode voltage-clamp electrophysiology assay; assay type: functional, cell-based, Oocyte; conditions: read-out: Ki(app)
Rattus norvegicus [3] = organism: Rattus norvegicus; assay: Selectivity ratio of Ki(app) for rat recombinant GluN1/GluN2B receptor to Ki(app) for rat recombinant GluN1/GluN2D receptor
In short: (§2)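 Rat GluN1a is co-expressed with GluN2A, 2B, 2C or 2D in Xenopus oocytes and recorded by two-electrode voltage clamp at −60 mV. Buffer is 116 mM NaCl, 2 mM KCl, 0.3 mM BaCl2, 5 mM HEPES, pH 7.4. The plateau response to bath-applied 10 μM L-glutamate plus 10 μM glycine is measured. Apparent Ki is IC50/(1+[agonist]/EC50).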

[4] = molecular target: Glutamate receptor ionotropic, kainate 2 (Homo sapiens, UniProt Q13002); assay: Antagonist activity at human recombinant GluK2 receptor expressed in human HEK293 cells assessed as inhibition of glutamate-stimulated calcium influx by fluorescence assay; assay type: functional, cell-based; in short: as §1
[5] = molecular target: Glutamate NMDA receptor; Grin1/Grin2a (Rattus norvegicus, UniProt P35439+Q00959); assay: Antagonist activity at rat recombinant GluN1/GluN2A receptor expressed in Xenopus laevis oocytes assessed as inhibition of glutamate-induced response by two-electrode voltage-clamp electrophysiology assay; assay type: functional, cell-based, Oocyte; conditions: read-out: Ki(app)
[6] = test system: Kainate receptors (Rattus norvegicus); assay: Displacement of [3H]-Kainate from native kainate receptors in rat brain homogenate; conditions: concentration not given here
[7] = molecular target: Glutamate NMDA receptor; Grin1/Grin2b (Rattus norvegicus, UniProt P35439+Q00960); assay: Antagonist activity rat recombinant GluN1/GluN2B receptor expressed in Xenopus laevis oocytes assessed as inhibition of glutamate-induced response by two-electrode voltage-clamp electrophysiology assay; assay type: functional, cell-based, Oocyte; conditions: read-out: Ki(app)
In short: (§3)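 Two-electrode voltage clamp of oocytes expressing rat GluN1a with the given GluN2 subunit, held at −60 mV in buffer of 116 mM NaCl, 2 mM KCl, 0.3 mM BaCl2, 5 mM HEPES, pH 7.4. Response is the steady plateau to bath-applied 10 μM L-glutamate plus 10 μM glycine. IC50 converted to apparent Ki via Ki = IC50/(1 + [agonist]/EC50). Means ± s.e.m.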

Rattus norvegicus [8] = organism: Rattus norvegicus; assay: Selectivity ratio of Ki(app) for rat recombinant GluN1/GluN2A receptor to Ki(app) for rat recombinant GluN1/GluN2D receptor
[9] = molecular target: Glutamate NMDA receptor; Grin1/Grin2c (Rattus norvegicus, UniProt P35439+Q00961); assay: Antagonist activity rat recombinant GluN1/GluN2C receptor expressed in Xenopus laevis oocytes assessed as inhibition of glutamate-induced response by two-electrode voltage-clamp electrophysiology assay; assay type: functional, cell-based, Oocyte; conditions: read-out: Ki(app); in short: as §3
Rattus norvegicus [10] = organism: Rattus norvegicus; assay: Selectivity ratio of Ki(app) for rat recombinant GluN1/GluN2C receptor to Ki(app) for rat recombinant GluN1/GluN2D receptor; in short: as §2
[11] = Selectivity ratio of Kb for human recombinant GluK1 receptor to Ki(app) for rat recombinant GluN1/GluN2D receptor
[12] = Solubility of the compound in water at >100 uM; assay type: physicochemical; conditions: buffer
[13] = molecular target: Glutamate NMDA receptor; Grin1/Grin2a (Rattus norvegicus) (UniProt P35439+Q00959); assay: Antagonist activity at rat recombinant GluN1/GluN2A receptor expressed in Xenopus laevis oocytes assessed as inhibition of glutamate-induced response at 100 uM by two-electrode voltage-clamp electrophysiology assay; assay type: functional, cell-based; conditions: Oocyte
In short: (§4)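 Rat GluN1a co-expressed with GluN2A, 2B, 2C or 2D in Xenopus oocytes. Two-electrode voltage clamp at −60 mV in buffer of 116 mM NaCl, 2 mM KCl, 0.3 mM BaCl2, 5 mM HEPES, pH 7.4. Response is the steady plateau evoked by bath-applied 10 μM L-glutamate plus 10 μM glycine. Read-out is percent antagonism by 100 μM test compound.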

[14] = molecular target: Glutamate NMDA receptor; Grin1/Grin2c (Rattus norvegicus) (UniProt P35439+Q00961); assay: Antagonist activity rat recombinant GluN1/GluN2C receptor expressed in Xenopus laevis oocytes assessed as inhibition of glutamate-induced response at 100 uM by two-electrode voltage-clamp electrophysiology assay; assay type: functional, cell-based; conditions: Oocyte; in short: as §4
[15] = molecular target: Ionotropic glutamate receptor NMDA 1/2D (Rattus norvegicus) (UniProt P35439+Q62645); assay: Antagonist activity rat recombinant GluN1/GluN2D receptor expressed in Xenopus laevis oocytes assessed as inhibition of glutamate-induced response at 100 uM by two-electrode voltage-clamp electrophysiology assay; assay type: functional, cell-based; conditions: Oocyte; in short: as §4
[16] = molecular target: Glutamate NMDA receptor; Grin1/Grin2b (Rattus norvegicus) (UniProt P35439+Q00960); assay: Antagonist activity rat recombinant GluN1/GluN2B receptor expressed in Xenopus laevis oocytes assessed as inhibition of glutamate-induced response at 100 uM by two-electrode voltage-clamp electrophysiology assay; assay type: functional, cell-based; conditions: Oocyte; in short: as §4

Sequence of Glutamate receptor ionotropic, kainate 1 (P39086 whole entry): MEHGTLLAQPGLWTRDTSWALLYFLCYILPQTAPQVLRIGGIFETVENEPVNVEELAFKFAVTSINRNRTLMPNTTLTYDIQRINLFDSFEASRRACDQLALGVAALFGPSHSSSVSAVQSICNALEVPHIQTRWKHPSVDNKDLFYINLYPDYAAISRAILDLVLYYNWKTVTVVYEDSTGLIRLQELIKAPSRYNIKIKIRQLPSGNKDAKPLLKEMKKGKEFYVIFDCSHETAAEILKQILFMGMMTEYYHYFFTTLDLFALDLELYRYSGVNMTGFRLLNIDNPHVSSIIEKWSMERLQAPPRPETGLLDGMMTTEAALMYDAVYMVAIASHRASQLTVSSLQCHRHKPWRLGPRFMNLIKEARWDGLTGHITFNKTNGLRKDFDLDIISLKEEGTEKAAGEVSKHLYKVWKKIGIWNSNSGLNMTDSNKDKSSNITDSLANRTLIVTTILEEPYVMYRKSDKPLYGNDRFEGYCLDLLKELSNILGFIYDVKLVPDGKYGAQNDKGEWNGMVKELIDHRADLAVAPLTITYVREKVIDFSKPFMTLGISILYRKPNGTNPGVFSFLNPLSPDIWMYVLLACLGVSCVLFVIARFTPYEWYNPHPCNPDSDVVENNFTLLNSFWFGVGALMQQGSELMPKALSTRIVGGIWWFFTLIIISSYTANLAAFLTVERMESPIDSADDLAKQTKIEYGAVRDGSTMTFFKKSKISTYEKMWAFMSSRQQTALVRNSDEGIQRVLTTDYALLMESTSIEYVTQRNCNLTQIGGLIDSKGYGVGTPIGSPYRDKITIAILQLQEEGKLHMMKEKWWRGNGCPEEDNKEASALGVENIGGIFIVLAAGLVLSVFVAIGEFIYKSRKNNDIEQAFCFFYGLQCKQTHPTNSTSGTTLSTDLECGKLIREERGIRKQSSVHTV
Sequence of Glutamate receptor ionotropic, kainate 2 (Q13002 whole entry): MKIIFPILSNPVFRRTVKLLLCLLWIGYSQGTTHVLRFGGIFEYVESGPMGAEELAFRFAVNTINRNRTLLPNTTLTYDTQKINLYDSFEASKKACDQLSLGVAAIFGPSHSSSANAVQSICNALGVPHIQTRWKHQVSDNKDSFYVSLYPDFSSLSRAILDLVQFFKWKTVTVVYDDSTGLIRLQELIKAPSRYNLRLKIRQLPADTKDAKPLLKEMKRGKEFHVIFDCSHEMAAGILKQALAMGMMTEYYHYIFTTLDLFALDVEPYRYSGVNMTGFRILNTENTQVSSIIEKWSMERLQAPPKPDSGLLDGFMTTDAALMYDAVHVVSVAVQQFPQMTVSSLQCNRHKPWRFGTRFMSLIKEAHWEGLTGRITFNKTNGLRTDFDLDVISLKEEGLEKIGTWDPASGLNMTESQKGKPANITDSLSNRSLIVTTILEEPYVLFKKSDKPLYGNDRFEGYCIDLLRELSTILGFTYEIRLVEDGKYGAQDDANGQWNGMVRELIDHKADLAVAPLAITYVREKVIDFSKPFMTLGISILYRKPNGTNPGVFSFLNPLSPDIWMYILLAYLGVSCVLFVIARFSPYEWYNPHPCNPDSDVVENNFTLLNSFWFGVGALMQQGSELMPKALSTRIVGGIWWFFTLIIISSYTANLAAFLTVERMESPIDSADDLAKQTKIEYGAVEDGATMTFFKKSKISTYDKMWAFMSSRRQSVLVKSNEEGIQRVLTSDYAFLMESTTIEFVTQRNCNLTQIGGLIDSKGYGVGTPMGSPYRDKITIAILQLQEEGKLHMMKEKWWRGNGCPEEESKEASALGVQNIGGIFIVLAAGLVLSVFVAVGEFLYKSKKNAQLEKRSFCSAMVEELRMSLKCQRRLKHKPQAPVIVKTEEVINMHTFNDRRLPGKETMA

With `O=C(O)[C@H]1NCCN(S(=O)(=O)c2ccc(-c3ccccc3)cc2)[C@H]1C(=O)O` the Kb [1] was > 100 µM and the Ki [2] was 10.9 µM.

With `O=C(O)[C@H]1NCCN(C(=O)c2ccc3ccc4ccccc4c3c2)[C@H]1C(=O)O` the Ratio Ki(app) (Rattus norvegicus [3]) was 7, the Kb [4] was > 100 µM and the Ki [5] was 22 µM. It also gave an inhibition [6] of 10%, a Ki [7] of 17.2 µM and a Kb [1] of 14.2 µM. For the same compound, the Ki [2] was 2.4 µM, the Ratio Ki(app) (Rattus norvegicus [8]) was 10 and the Ki [9] was 5.2 µM. For the same compound, the Ratio Ki(app) (Rattus norvegicus [10]) was 2.

In the case of `O=C(O)[C@H]1NCCN(C(=O)c2ccc3c(c2)CCc2cc(Br)ccc2-3)[C@H]1C(=O)O`, the Kb [1] is reported as 11.5 µM and the Ki [2] is reported as 1 µM.

For `O=C(O)[C@H]1NCCN(C(=O)c2ccc3c(ccc4cc(Br)ccc43)c2)[C@H]1C(=O)O`, the Kb [4] was > 100 µM, the Kb [1] was 8 µM and the Ki [2] was 0.15 µM.

With `O=C(O)[C@H]1NCCN(Cc2ccc3c(ccc4ccccc43)c2)[C@H]1C(=O)O` the Kb [1] was 39 µM and the Ki [2] was 3.2 µM.

In the case of `O=C(O)[C@@H]1[C@H](C(=O)O)NCCN1C(=O)c1ccc2c(ccc3ccccc32)c1`, the Kb [4] is reported as > 100 µM, the Ki [5] is reported as 0.21 µM and the Ratio [11] is reported as 30. For the same compound, the Ki [7] was 0.22 µM, the Kb [1] was 3 µM and the Ki [2] was 0.09 µM. It also gave a Ki [9] of 0.07 µM.

With `O=C(O)[C@H]1NCCN(C(=O)c2ccc3c(c2)CCc2ccccc2-3)[C@H]1C(=O)O` the Kb [4] was > 100 µM, the Kb [1] was 14.1 µM and the Ki [2] was 0.57 µM.

With `O=C(O)[C@H]1NCCN(C(=O)c2ccc(-c3ccccc3)cc2)[C@H]1C(=O)O` the Kb [4] was > 100 µM, the Kb [1] was 9.8 µM and the Ki [2] was 4.3 µM.

Compound `O=C(O)[C@H]1NCCN(C(=O)c2ccc3ccccc3c2)[C@H]1C(=O)O` has a Kb [1] of 45.6 µM.

Work on `O=C(O)C1NCCN(C(=O)c2ccc3c(ccc4ccccc43)c2)C1C(=O)O` (racemic) [listing 1 of 2 here] yielded a Ki [5] of 0.55 µM, a Ki [7] of 0.31 µM and a Ki [2] of 0.13 µM. It also gave a Ki [9] of 0.1 µM.

With `O=C(O)[C@@H]1NCCN(C(=O)c2ccc3c(ccc4ccccc43)c2)[C@H]1C(=O)O` (racemic) the Kb [1] was 59.2 µM and the Ki [2] was 6 µM.

In the case of `O=C(O)C1NCCN(C(=O)c2ccc3c(ccc4ccccc43)c2)C1C(=O)O` (racemic) [listing 2 of 2 here], the Kb [4] is reported as > 100 µM and the Kb [1] is reported as 7.5 µM.

Compound `O=C(O)[C@H]1NCCN(C(=O)c2ccc3cc(F)ccc3c2)[C@H]1C(=O)O` (relative stereo) has a Ki [5] of 7.4 µM, a Ki [7] of 12.3 µM and a Kb [1] of 52.9 µM. It also gave a Ki [2] of 5.1 µM and a Ki [9] of 3.6 µM.

With `O=C(O)[C@H]1NCCN(C(=O)c2ccc3cc(Br)ccc3c2)[C@H]1C(=O)O` (relative stereo) the Ki [5] was 4.1 µM, the Ki [7] was 2.7 µM and the Kb [1] was 16.2 µM. The Ki [2] was 2.2 µM and the Ki [9] was 2.1 µM.

With `O=C(O)[C@H]1NCCN(C(=O)c2ccc3cc(I)ccc3c2)[C@H]1C(=O)O` (relative stereo) the Kb [4] was > 100 µM, the Ki [5] was 3 µM and the Ki [7] was 1.3 µM. It also gave a Kb [1] of 7.5 µM, a Ki [2] of 1.6 µM and a Ki [9] of 1.8 µM.

With `O=C(O)[C@H]1NCCN(C(=O)c2ccc3cc(-c4ccccc4)ccc3c2)[C@H]1C(=O)O` (relative stereo) the Kb [4] was > 100 µM, the Ki [5] was > 100 µM and the solubility [12] was “Insoluble”. For the same compound, the Ki [7] was > 100 µM, the Kb [1] was 5.8 µM and the Ki [2] was 2.4 µM. For the same compound, the Ki [9] was 5.1 µM.

For `O=C(O)[C@H]1NCCN(C(=O)CCc2ccc3ccccc3c2)[C@H]1C(=O)O` (relative stereo), the Ki [5] was 5.1 µM, the Ki [7] was 2.3 µM and the Kb [1] was 67.8 µM. It also gave a Ki [2] of 2.7 µM and a Ki [9] of 4.1 µM.

For `O=C(O)c1ccc2cc(C(=O)N3CCN[C@H](C(=O)O)[C@@H]3C(=O)O)ccc2c1` (relative stereo), the inhibition [13] was < 5%, the Ki [5] was > 100 µM and the Ki [7] was > 100 µM. For the same compound, the inhibition [14] was < 5%, the Kb [1] was 59.7 µM and the inhibition [15] was < 5%. The Ki [2] was > 100 µM, the inhibition [16] was < 5% and the Ki [9] was > 100 µM.

For `O=C(O)c1ccc(-c2ccc(C(=O)N3CCN[C@H](C(=O)O)[C@@H]3C(=O)O)cc2)cc1` (relative stereo), the solubility [12] was “Insoluble”, the Ki [7] was > 100 µM and the inhibition [14] was < 15%. For the same compound, the Kb [1] was 51.5 µM, the inhibition [16] was < 15% and the Ki [9] was > 100 µM.

For `O=C(O)[C@H]1NCCN(C(=O)c2ccc(C#Cc3ccccc3)cc2)[C@H]1C(=O)O` (relative stereo), the Kb [4] was > 100 µM, the Ki [5] was 138 µM and the Ki [7] was 24.1 µM. The Ki [2] was 10.5 µM and the Ki [9] was 21.4 µM.

For `O=C(O)[C@H]1NCCN(C(=O)c2ccc(/N=N/c3ccccc3)cc2)[C@H]1C(=O)O` (relative stereo), the Kb [4] was > 100 µM, the Ki [5] was 99.3 µM and the Ki [7] was 12.9 µM. It also gave a Ki [2] of 10.8 µM and a Ki [9] of 28 µM.

In the case of `O=C(O)[C@H]1NCCN(C(=O)c2ccc(CCc3ccccc3)cc2)[C@H]1C(=O)O` (relative stereo), the inhibition [13] is reported as 11.5%, the Ki [5] is reported as > 100 µM and the Ki [7] is reported as > 100 µM. For the same compound, the inhibition [14] was 29.1%, the Kb [1] was 16.7 µM and the inhibition [15] was 10.2%. For the same compound, the Ki [2] was > 100 µM, the inhibition [16] was > 5% and the Ki [9] was > 100 µM.

`O=C(O)[C@H]1NCCN(C(=O)c2ccc3cc(Cl)c4ccccc4c3c2)[C@H]1C(=O)O` (relative stereo) gave a Ki [5] of 7.2 µM, a Ki [7] of 15.2 µM and a Kb [1] of 21.8 µM. It also gave a Ki [2] of 1.7 µM and a Ki [9] of 3.2 µM.

For `O=C(O)[C@H]1NCCN(C(=O)c2ccc3cc(Br)c4ccccc4c3c2)[C@H]1C(=O)O` (relative stereo), the Ratio Ki(app) (Rattus norvegicus [3]) was 7, the Kb [4] was > 100 µM and the Ki [5] was 11.5 µM. For the same compound, the inhibition [6] was 10%, the Ratio [11] was 9 and the Ki [7] was 8 µM. It also gave a Kb [1] of 12.8 µM, a Ki [2] of 1.2 µM and a Ratio Ki(app) (Rattus norvegicus [8]) of 10. The Ki [9] was 2.8 µM and the Ratio Ki(app) (Rattus norvegicus [10]) was 2.

In the case of `O=C(O)[C@H]1NCCN(C(=O)c2ccc3cc4ccccc4cc3c2)[C@H]1C(=O)O` (relative stereo), the Kb [4] is reported as > 100 µM, the Ki [5] is reported as 10.5 µM and the Ki [7] is reported as 5.2 µM. For the same compound, the Kb [1] was 14.4 µM, the Ki [2] was 2.5 µM and the Ki [9] was 3.4 µM.

`O=C(O)C1NCCN(C(=O)c2ccc3c(ccc4ccccc43)c2)C1C(=O)O` (single isomer, unassigned; (+)) showed a Kb [1] of 82 µM.
